Drawing on the array DNA melting data of Ke et al. (doi:10.1101/2024.01.08.574731), this text covers folding enthalpy and Tm for 37 sequences.

The nature of series [1]: folding enthalpy; higher = less favourable; fluorescence melt of hairpins on a sequencing array, two-state fit. The conditions noted are these: sodium 0.088 M. The method in brief: (§1)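 Cy3 fluorescence of library hairpins on a sequenced MiSeq flow cell, with annealed Cy3 and quencher oligos, was imaged in 50 mM Na-HEPES pH 8.0, 25 mM NaCl in 2.5 °C steps up to 60 °C. Signals were normalised to pre-quench Cy3 and to control variants. Melting temperature and folding enthalpy came from bootstrapped two-state fits, inverse-variance combined over four replicates. Fitted temperatures were raised by 9.35 °C to match UV melts.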

The nature of series [2]: melting temperature; fluorescence melt of hairpins on a sequencing array, two-state fit, raised by 9.35 °C to match UV melts. To be noted: sodium 0.088 M. The method in brief:
as §1

Regarding GCTCGTGGAAACACGAAC (.(((((....))))).), the folding enthalpy in series [1] is -61.1 kJ/mol. Moreover, the Tm in series [2] came out at 45.2 °C.

Take GCTCTAACGAAAGTTAGC (((..(((....)))))): the folding enthalpy in series [1] was -57.4 kJ/mol. Moreover, in series [2], the Tm came to 33.8 °C.

In the case of GCTCTAGGAAACCAGAGC (((((.(....).))))), in series [1], the folding enthalpy was -131 kJ/mol. Further, the Tm in series [2] was 44 °C.

As for GCTCTAGGAAACTGGAGC ((((.((....)).)))), the folding enthalpy in series [1] is -150 kJ/mol. Also, in series [2], the Tm amounted to 49.6 °C.

As for GCTCTCCGAAAGGAAGC (((.(((....)))))), the folding enthalpy in series [1] is -108 kJ/mol. The Tm in series [2] was determined as 47.8 °C.

As for GCTCTCGAAAGAGAAAGC ((((((....)))..))), the folding enthalpy in series [1] is -94.5 kJ/mol. In addition, the Tm in series [2] came to 40 °C.

Take GCTCTCGAAAGAGCAAGC ((((((....)))..))): the folding enthalpy in series [1] is -50.9 kJ/mol. Further, in series [2], the Tm is 42.9 °C.

Turning to GCTCTCGAAAGAGGAAGC ((((((....)))..))), the folding enthalpy in series [1] was -78.7 kJ/mol. Further, in series [2], the Tm is 38.4 °C.

As for GCTCTCGGAAACGAGAAC (.(((((....))))).), the folding enthalpy in series [1] was -66.9 kJ/mol. The Tm in series [2] is 41.8 °C.

For GCTCTCGGAAACGAGGGC ((.((((....)))).)), the folding enthalpy in series [1] is -167 kJ/mol. The Tm in series [2] stood at 58.7 °C.

Take GCTCTCTCGAAAGAGAGC (((..(((....)))))): the folding enthalpy in series [1] is -112 kJ/mol. The Tm in series [2] was found to be 60.3 °C.

Regarding GCTCTGAAAAGAGC (((((....))))), the folding enthalpy in series [1] is -90.6 kJ/mol. In addition, the Tm in series [2] came out at 57.8 °C.

Take GCTCTGCGAAAGCAAAGC (((.(((....))).))): the folding enthalpy in series [1] is -125 kJ/mol. The Tm in series [2] is 46.1 °C.

Regarding GCTCTGCGAAAGCAATGC ((..(((....)))..)), the folding enthalpy in series [1] is -43.9 kJ/mol. Moreover, the Tm in series [2] amounted to 31.6 °C.

As for GCTCTGCGAAAGCACCGC ((..(((....)))..)), the folding enthalpy in series [1] was -36.8 kJ/mol. The Tm in series [2] amounted to 31.8 °C.

On to GCTCTGCGAAAGCAGCGC ((.((((....)))).)), for which the folding enthalpy in series [1] was -72.3 kJ/mol. The Tm in series [2] worked out at 57.6 °C.

With GCTCTGCGAAAGCATTGC ((..(((....)))..)), the folding enthalpy in series [1] was -59.3 kJ/mol. Further, the Tm in series [2] is 40.5 °C.

For GCTCTGCGAAAGCCAAGC (((..((....))..))), in series [1], the folding enthalpy is -58.1 kJ/mol. Moreover, in series [2], the Tm is 34.8 °C.

GCTCTGCGAAAGCCGGGC ((.(.((....)).).)): the folding enthalpy in series [1] is -84.1 kJ/mol. Moreover, the Tm in series [2] was 41.7 °C.

In the case of GCTCTGCGAAAGCGGTGC ((.(.((....)).).)), the folding enthalpy in series [1] is -79.3 kJ/mol. Moreover, the Tm in series [2] came to 54.4 °C.

As for GCTCTGGGAAACTAGAGC (((((.(....).))))), the folding enthalpy in series [1] is -213 kJ/mol. Also, the Tm in series [2] was found to be 49.7 °C.

As for GCTCTTCGAAAGAAAAGC (((.(((....))).))), the folding enthalpy in series [1] was -131 kJ/mol. The Tm in series [2] came to 34.6 °C.

Take GCTCTTCGAAAGAACAGC (((.(((....))).))): the folding enthalpy in series [1] is -93 kJ/mol. For the same sequence, in series [2], the Tm worked out at 34.7 °C.

For the sequence GCTGAACGAAAGTTTAGC (((.(((....))).))), in series [1], the folding enthalpy was -132 kJ/mol. Further, in series [2], the Tm was found to be 53 °C.

Turning to GCTGAAGAAATTCAGC ((((((....)))))), the folding enthalpy in series [1] was -157 kJ/mol. Further, the Tm in series [2] came to 54.5 °C.

Consider GCTGAAGGAAACCTCAGC (((((.(....).))))), for which, in series [1], the folding enthalpy was -156 kJ/mol. Further, in series [2], the Tm came to 47 °C.

Take GCTGAAGGAAACTTCGGC ((.((((....)))).)): in series [1], the folding enthalpy is -207 kJ/mol. Moreover, the Tm in series [2] worked out at 51.3 °C.

For the sequence GCTGAAGGAAACTTTGGC ((..(((....)))..)), the folding enthalpy in series [1] is -83.6 kJ/mol. In addition, in series [2], the Tm is 33 °C.

For GCTGACCGAAAGGTAGC (((.(((....)))))), in series [1], the folding enthalpy was -107 kJ/mol. Also, the Tm in series [2] was 51.7 °C.

Take GCTGACCGAAAGGTTAGC (((.(((....))).))): the folding enthalpy in series [1] was -141 kJ/mol. For the same sequence, in series [2], the Tm turned out to be 58.9 °C.

GCTGACGAAAGTCCCAGC ((((((....)))..))): the folding enthalpy in series [1] was -59.5 kJ/mol. For the same sequence, the Tm in series [2] came to 36.7 °C.

In the case of GCTGACGAAAGTCTGAGC ((((((....)))..))), the folding enthalpy in series [1] was -84.3 kJ/mol. Further, the Tm in series [2] stood at 43.5 °C.

GCTGACGGAAACGCCAGC ((((.((....)).)))): in series [1], the folding enthalpy was -176 kJ/mol. The Tm in series [2] worked out at 55.3 °C.

For the sequence GCTGACGGAAACGTTAGC (((.(((....))).))), the folding enthalpy in series [1] was -180 kJ/mol. The Tm in series [2] stood at 53.6 °C.

With GCTGACGGAAACGTTGGC ((..(((....)))..)), the folding enthalpy in series [1] is -114 kJ/mol. Also, in series [2], the Tm worked out at 47 °C.

In the case of GCTGAGCGAAAGCACTGC ((.(.((....)).).)), the folding enthalpy in series [1] is -83.6 kJ/mol. In addition, the Tm in series [2] worked out at 49.5 °C.

Regarding GCTGAGCGAAAGCGTAGC (((..((....))..))), the folding enthalpy in series [1] is -91 kJ/mol. Moreover, the Tm in series [2] is 62 °C.
